Values after ≈ are worked out from the molar mass of the structure shown. Active and inactive are the calls of the source. No cut-off for these calls is given here.
How the values were obtained:
[1] = Half life in human liver microsomes at 1 uM by LC/MS analysis; type: ADME
Outline: (§1)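 Compound at 1 µM final, diluted from […], with 0.5 mg/mL pooled human or mouse liver microsomes, NADP, MgCl2 and 0.1 M PBS pH 7.4. Reaction started with 1 U/mL G6PD and shaken at 37 °C. Aliquots quenched in cold acetonitrile at 0, 10, 20, 30 and 60 min and quantified by LC/MS. Half-life from log plot of total ion chromatogram area remaining.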

[2] = Half life in mouse liver microsomes at 1 uM by LC/MS analysis; type: ADME; outline: as §1
[3] = tested on: Plasmodium falciparum; assay: Antimalarial activity against chloroquine-sensitive Plasmodium falciparum D6 assessed as growth inhibition after 18 hrs by [3H]-hypoxanthine uptake assay; type: functional, organism-based
Outline: (§2)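 P. falciparum clones D6, W2 and TM91C235; modified semiautomated microdilution. Compounds in DMSO, diluted in RPMI 1640 with 10% human plasma, tested over (1.56-100) x 10^-9 M; final DMSO 0.25-0.5%. Inoculum 0.5% parasitemia, 1% hematocrit. 24 h incubation, then [3H]-hypoxanthine added, further 18 h. Harvested and read by scintillation counting; IC50 by nonlinear regression.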

[4] = tested on: Plasmodium falciparum; assay: Antimalarial activity against chloroquine-resistant Plasmodium falciparum W2 assessed as growth inhibition after 18 hrs by [3H]-hypoxanthine uptake assay; type: functional, organism-based; outline: as §2
[5] = tested on: Plasmodium falciparum; assay: Antimalarial activity against chloroquine-resistant Plasmodium falciparum C235 assessed as growth inhibition after 18 hrs by [3H]-hypoxanthine uptake assay; type: functional, organism-based; outline: as §2
[6] = tested on: HepG2; assay: Cytotoxicity against human HepG2 cells after 48 hrs by MTT assay; type: cell-based; conditions: HepG2, 48 h
Outline: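 HepG2 cells in supplemented MEM, plated at 9570 cells/well in 384-well format and incubated overnight at 37 °C, 5% CO2. Twelve duplicate 1.6-fold dilutions, 57–10,000 ng/ml, incubated 48 h. MTT added for 1 h at room temperature in the dark, formazan dissolved in acidified isopropanol, absorbance read. IC50 by sigmoidal variable-slope nonlinear regression; tryptanthrin control.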

[7] = tested on: Plasmodium berghei; assay: Antimalarial activity against erythrocytic stage of chloroquine resistant Plasmodium berghei ANKA infected in mouse assessed as cure rate at 160 mg/kg, po qd administered on day 3, 4 and 5 post infection measured 3 times per week for 30 days, starting from day 3 by Thompson test; type: functional, organism-based; set-up: dose 160 mg/kg
Outline: (§3)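 Male mice of 16-20 g inoculated intraperitoneally with 5 x 10^6 erythrocytes infected with CQ-resistant P. berghei ANKA. Drug given orally as a suspension once daily on days 3, 4 and 5 post-infection, five mice per dose. Blood films from day 3, three times weekly for 30 days. Cure means parasite-negative on day 30 or surviving 30 days. Mice losing >20% body weight sacrificed.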

[8] = tested on: Plasmodium berghei; assay: Antimalarial activity against erythrocytic stage of chloroquine resistant Plasmodium berghei ANKA infected in mouse assessed as parasite clearance at 160 mg/kg, po qd administered on day 3, 4 and 5 post infection measured on day 2 to 7 post last dose; type: functional, organism-based; set-up: dose 160 mg/kg
Outline: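 Male mice of 16-20 g inoculated intraperitoneally with 5 x 10^6 erythrocytes infected with CQ-resistant P. berghei ANKA. Drug given orally as a suspension once daily on days 3, 4 and 5 post-infection, five mice per dose. Parasitemia followed by blood films from day 3, three times weekly for 30 days; infected untreated mice served as negative controls.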

[9] = tested on: Mus musculus; assay: Toxicity in mouse infected with erythrocytic stage of chloroquine resistant Plasmodium berghei ANKA up to 160 mg/kg, po qd administered on day 3, 4 and 5 post infection measured over 30 days; type: organism-based, Erythrocyte; set-up: dose 160 mg/kg, route oral; conditions: in vivo, 720 h
Outline: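 Male mice of 16-20 g infected intraperitoneally with CQ-resistant P. berghei ANKA (5 x 10^6 infected erythrocytes). Oral dosing once daily on days 3-5, five mice per group. Animals followed for 30 days by blood films; mice losing >20% body weight sacrificed.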

[10] = biological target: hERG (KCNH2) (Homo sapiens, UniProt Q12809); assay: Inhibition of human ERG expressed in CHL cells assessed as tail current at 10 uM after 7 mins by patch clamp assay relative to control; type: cell-based; conditions: CHL cells expressing human ERG
Sequence of hERG (KCNH2) (Q12809 whole entry): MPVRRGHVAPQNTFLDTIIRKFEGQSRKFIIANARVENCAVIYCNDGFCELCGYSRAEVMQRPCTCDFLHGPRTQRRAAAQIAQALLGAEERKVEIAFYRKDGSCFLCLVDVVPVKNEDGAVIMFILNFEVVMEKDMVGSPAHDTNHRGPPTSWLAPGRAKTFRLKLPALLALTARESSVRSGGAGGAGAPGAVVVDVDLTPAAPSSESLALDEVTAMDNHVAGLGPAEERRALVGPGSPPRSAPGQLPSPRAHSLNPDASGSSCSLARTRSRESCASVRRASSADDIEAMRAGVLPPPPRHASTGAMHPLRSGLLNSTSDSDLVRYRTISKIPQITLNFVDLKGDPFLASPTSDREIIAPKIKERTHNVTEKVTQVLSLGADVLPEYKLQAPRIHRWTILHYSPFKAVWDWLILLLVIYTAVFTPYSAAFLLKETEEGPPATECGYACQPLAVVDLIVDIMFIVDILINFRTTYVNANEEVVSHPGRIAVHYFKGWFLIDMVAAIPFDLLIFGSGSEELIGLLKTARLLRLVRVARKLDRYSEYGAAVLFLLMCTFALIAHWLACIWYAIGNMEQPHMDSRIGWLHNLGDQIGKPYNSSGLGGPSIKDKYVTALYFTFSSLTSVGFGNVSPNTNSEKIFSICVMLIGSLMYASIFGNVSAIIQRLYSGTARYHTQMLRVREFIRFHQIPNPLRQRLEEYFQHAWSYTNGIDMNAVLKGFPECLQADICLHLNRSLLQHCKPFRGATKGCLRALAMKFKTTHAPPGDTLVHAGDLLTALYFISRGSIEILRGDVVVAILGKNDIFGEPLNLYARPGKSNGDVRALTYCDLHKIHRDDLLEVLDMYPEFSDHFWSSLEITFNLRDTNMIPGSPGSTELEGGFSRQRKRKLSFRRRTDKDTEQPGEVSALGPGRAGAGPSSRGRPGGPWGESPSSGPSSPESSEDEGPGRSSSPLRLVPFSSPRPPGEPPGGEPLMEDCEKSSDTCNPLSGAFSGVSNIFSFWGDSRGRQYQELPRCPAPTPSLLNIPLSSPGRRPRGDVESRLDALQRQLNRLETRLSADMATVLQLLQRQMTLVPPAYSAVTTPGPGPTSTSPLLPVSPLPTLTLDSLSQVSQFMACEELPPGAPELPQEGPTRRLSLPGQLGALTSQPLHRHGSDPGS

[11] = tested on: Plasmodium berghei; assay: Antimalarial activity against erythrocytic stage of chloroquine resistant Plasmodium berghei ANKA infected in mouse assessed as cure rate at 120 mg/kg, po qd administered on day 3, 4 and 5 post infection measured 3 times per week for 30 days, starting from day 3 by Thompson test; type: functional, organism-based; set-up: dose 120 mg/kg; outline: as §3
[12] = tested on: Plasmodium berghei; assay: Antimalarial activity against erythrocytic stage of chloroquine resistant Plasmodium berghei ANKA infected in mouse assessed as cure rate at 60 mg/kg, po qd administered on day 3, 4 and 5 post infection measured 3 times per week for 30 days, starting from day 3 by Thompson test; type: functional, organism-based; set-up: dose 60 mg/kg; outline: as §3
[13] = Elimination half life in ICR mouse at 80 mg/kg, po; type: ADME, organism-based; set-up: dose 80 mg/kg, route oral; conditions: in vivo, read-out: beta t1/2 (converted)
Outline: (§4)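 Male 7-week-old ICR mice, 23–28 g, given a single intragastric dose of 80 mg/kg in DD water (100 µL/20 g). Three mice per time point; whole blood taken by cardiac puncture into lithium heparin tubes and spun to plasma. Parameters come from plasma concentration–time curves of parent drug. t1/2 = ln2/kel from the log plot. AUC by linear trapezoidal rule, extrapolated to infinity; MRT = AUMC/AUC.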

[14] = Tmax in ICR mouse at 80 mg/kg, po; type: ADME, organism-based; set-up: dose 80 mg/kg, route oral; conditions: in vivo; outline: as §4
[15] = Cmax in ICR mouse at 80 mg/kg, po; type: ADME, organism-based; set-up: dose 80 mg/kg, route oral; conditions: in vivo; outline: as §4
[16] = AUClast in ICR mouse at 80 mg/kg, po; type: ADME, organism-based; set-up: time 0 - last, dose 80 mg/kg, route oral; conditions: plasma
[17] = AUCinfinity in ICR mouse at 80 mg/kg, po; type: ADME, organism-based; set-up: time infinity, dose 80 mg/kg, route oral; conditions: plasma; outline: as §4
[18] = Apparent volume of distribution during terminal phase in ICR mouse at 80 mg/kg, po; type: ADME, organism-based; set-up: dose 80 mg/kg, route oral; conditions: in vivo, read-out: Vz/F
[19] = Apparent oral clearance in ICR mouse at 80 mg/kg; type: ADME, organism-based; set-up: dose 80 mg/kg, route oral; conditions: in vivo
[20] = Mean residence time in ICR mouse at 80 mg/kg, po; type: ADME, organism-based; set-up: dose 80 mg/kg, route oral; conditions: in vivo; outline: as §4
[21] = tested on: Salmonella typhi; assay: Mutagenicity in Salmonella typhi by Ames test; type: toxicity, organism-based; conditions: salmonella enterica subsp. enterica […]
[22] = tested on: Plasmodium falciparum; assay: Potency index, ratio of chloroquine IC50 to compound IC50 for chloroquine-resistant Plasmodium falciparum W2; type: functional
[23] = tested on: Plasmodium berghei; assay: Antimalarial activity against erythrocytic stage of chloroquine resistant Plasmodium berghei ANKA infected in mouse assessed as cure rate at 15 mg/kg, po qd administered on day 3, 4 and 5 post infection measured 3 times per week for 30 days, starting from day 3 by Thompson test; type: functional, organism-based; set-up: dose 15 mg/kg; outline: as §3

Question: For `C/C(=N/c1ccnc2cc(Cl)ccc12)NC1CCN(C(C)C)CC1`, which half-life at 1 µM [1] is on record?
Answer: > 1 h

Question: And the half-life at 1 µM [2]?
Answer: > 1 h

Question: What about the IC50 [3] of the same molecule?
Answer: 108 nM

Question: And the IC50 [4]?
Answer: 166 nM

Question: What about the IC50 [5] of the same molecule?
Answer: 134 nM

Question: What about the IC50 [6] of the same molecule?
Answer: 5.71 µg/mL (≈ 16.6 µM)

Question: What about the Activity [7] of the same molecule?
Answer: inactive

Question: And the Activity [8]?
Answer: Active

Question: And the Activity [9]?
Answer: Non-toxic

Question: With `CCN(CC)CCC/N=C(\C)N(CCCN(CC)CC)c1c2ccc(Cl)cc2nc2ccc(OC)nc12` as the molecule, how does the half-life at 1 µM [1] read?
Answer: > 1 h

Question: What about the half-life at 1 µM [2] of the same molecule?
Answer: > 1 h

Question: What about the IC50 [3] of the same molecule?
Answer: 1.3 nM

Question: And the IC50 [4]?
Answer: 9.5 nM

Question: And the IC50 [5]?
Answer: 5.1 nM

Question: What about the IC50 [6] of the same molecule?
Answer: 3.04 µg/mL (≈ 5.78 µM)

Question: And the inhibition at 7 min, 10 µM [10]?
Answer: 13.8%

Question: And the Activity [11]?
Answer: Active

Question: What about the Activity [12] of the same molecule?
Answer: Active

Question: And the half-life [13]?
Answer: 47.5 h

Question: And the Tmax [14]?
Answer: 2 h

Question: And the Cmax [15]?
Answer: 222 ng/mL

Question: And the AUC(0-t) [16]?
Answer: 4930 ng·h/mL

Question: What about the AUC(0-inf) [17] of the same molecule?
Answer: 8950 ng·h/mL

Question: What about the Vd/F [18] of the same molecule?
Answer: 610 L/kg

Question: And the CL/F [19]?
Answer: 150 mL/min/kg

Question: And the MRT [20]?
Answer: 22.1 h

Question: And the Activity [21]?
Answer: Non-toxic

Question: What about the Activity [9] of the same molecule?
Answer: Non-toxic

Question: What does the source list for `CCN(CC)CCCCN/C(C)=N\c1ccnc2cc(Cl)ccc12`?
Answer: half-life at 1 µM [1]: > 1 h; half-life at 1 µM [2]: > 1 h; IC50 [3]: 24.9 nM; IC50 [4]: 98.3 nM; IC50 [5]: 26 nM; IC50 [6]: 2.68 µg/mL (≈ 7.73 µM); Activity [7]: inactive; Activity [8]: Active; Activity [9]: Non-toxic

Question: Which half-life at 1 µM [1] does the source give for `C/C(=N/c1ccnc2cc(Cl)ccc12)NC1CCN(Cc2ccccc2)CC1` here?
Answer: > 1 h

Question: And the half-life at 1 µM [2]?
Answer: > 1 h

Question: And the IC50 [3]?
Answer: 56 nM

Question: What about the IC50 [4] of the same molecule?
Answer: 199 nM

Question: What about the IC50 [5] of the same molecule?
Answer: 87 nM

Question: And the IC50 [6]?
Answer: 8.07 µg/mL (≈ 20.5 µM)

Question: And the Activity [7]?
Answer: inactive

Question: What about the Activity [8] of the same molecule?
Answer: Active

Question: What about the Activity [9] of the same molecule?
Answer: Non-toxic

Question: Which results are given for `C/C(=N/c1ccnc2cc(Cl)ccc12)NCCCCN1CCCCC1`?
Answer: half-life at 1 µM [1]: > 1 h; half-life at 1 µM [2]: > 1 h; IC50 [3]: 62 nM; IC50 [4]: 126 nM; IC50 [5]: 64 nM; IC50 [6]: 9.81 µg/mL (≈ 27.3 µM); Activity [7]: inactive; Activity [8]: Active; Activity [9]: Non-toxic

Question: For `CN(C)CCCN/C(=N\c1ccnc2cc(Cl)ccc12)c1ccccc1`, which half-life at 1 µM [1] is on record?
Answer: > 1 h

Question: And the half-life at 1 µM [2]?
Answer: 0.867 h

Question: And the IC50 [3]?
Answer: 2.1 nM

Question: What about the IC50 [4] of the same molecule?
Answer: 9.2 nM

Question: What about the IC50 [5] of the same molecule?
Answer: 3.4 nM

Question: What about the IC50 [6] of the same molecule?
Answer: 5.13 µg/mL (≈ 14 µM)

Question: What about the inhibition at 7 min, 10 µM [10] of the same molecule?
Answer: 90.6%

Question: And the “Ratio IC50” value [22]?
Answer: 50

Question: What about the Activity [21] of the same molecule?
Answer: Non-toxic

Question: Which results are given for `COc1ccc2nc3cc(Cl)ccc3c(N/C(=N/CCCN(C)C)c3ccc(Cl)cc3)c2n1`?
Answer: half-life at 1 µM [1]: 0.533 h; half-life at 1 µM [2]: > 1 h; IC50 [3]: 2.8 nM; IC50 [4]: 6.6 nM; IC50 [5]: 4.3 nM; IC50 [6]: 2.51 µg/mL (≈ 5.2 µM); inhibition at 7 min, 10 µM [10]: 77%; Activity [12]: Active; Activity [23]: Active; Activity [21]: Non-toxic; Activity [9]: Non-toxic

Question: Which half-life at 1 µM [1] does the source give for `CCN(CC)CCCN/C(=N\c1ccnc2cc(Cl)ccc12)c1ccccc1` here?
Answer: 0.35 h

Question: What about the half-life at 1 µM [2] of the same molecule?
Answer: 0.267 h

Question: What about the IC50 [3] of the same molecule?
Answer: 1.8 nM

Question: And the IC50 [4]?
Answer: 7.2 nM

Question: And the IC50 [5]?
Answer: 3.3 nM

Question: What about the IC50 [6] of the same molecule?
Answer: 5.08 µg/mL (≈ 12.9 µM)

Question: What about the inhibition at 7 min, 10 µM [10] of the same molecule?
Answer: 100%

Question: And the “Ratio IC50” value [22]?
Answer: 50

Source: ChEMBL document CHEMBL3421610, “Antimalarial activity of 4-amidinoquinoline and 10-amidinobenzonaphthyridine derivatives” (J Med Chem, 2015)
